According to ChEMBL document CHEMBL4513216, “Probing the Open Global Health Chemical Diversity Library for Multistage-Active Starting Points for Next-Generation Antimalarials” (ACS Infect Dis, 2020):

Test: Toxicity liver stage against HepG2, at 10uM
Assay type: cell-based
Set-up: test concentration 10 uM, cell line HepG2-A16-CD81EGFP
Conditions: human, HepG2-A16-CD81EGFP cells; read-out: INHIBITION
How it was run: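 Uninfected HepG2-A16-CD81EGFP cells, 3 × 10^3 per well, 1536-well, plated on prespotted compound at 10 μM final, parasite-free screening media added to match infected plates; puromycin 10 μM positive, DMSO 0.5% negative; run in parallel with 48 h PbLuc assay at 37 °C, 5% CO2; viability by CellTiter-Glo luminescence, normalized to controls.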

| SMILES | cytotoxicity at 10 µM [%] |
| --- | --- |
| CCc1nc(CNC(=O)C2CCC(=O)N(Cc3ccccc3F)C2)no1 (configuration not stated) | -1.88 |
| CCC(NC(N)=O)c1ccccc1OCC(=O)N1CCCC1 (configuration not stated) | -8.29 |
| CCN1CC(COC(C)(C)C)Oc2ccncc2S1(=O)=O (configuration not stated) | -3.43 |
| COc1cc(C2CC(=O)Oc3cc(C)[nH]c(=O)c32)ccc1OCC(=O)O (configuration not stated) | -4.23 |
| Cc1ccc(C(=O)Nc2nnc(C(C)C)s2)c(-n2cnnn2)c1C | -0.649 |
| COc1ccc(C(=O)Nc2ccc3ncn(C(C)C)c(=O)c3c2)cc1 | 4.04 |
| CCc1cc(=O)[nH]c2nnc(SCC(=O)NC)n12 | -4.06 |
| CNC(=O)Cn1nc(C(C)C)c2cnn(C(C)(C)C)c2c1=O | -7.67 |
| COc1nn(C)cc1-c1nnc(SCc2cccnc2)n1C | -2.06 |
| CC(=O)Nc1ccc(CC(=O)N2CC(S(=O)(=O)C3CCCCC3)C2)cc1 | -12.8 |
| CCn1cc(C(=O)Nc2cc(C(=O)OC)ccc2C(=O)OC)cn1 | -1.2 |
| CN(C)CCCNC(=O)CNC(=O)N1CCc2c([nH]c3ccccc23)C1 | 3.33 |
| O=C(COc1coc(CN2CCCCC2)cc1=O)Nc1ccc(Cl)cc1 | 3.48 |
| COc1ccc(OC)c(Sc2ncccc2C(=O)N(C)CCC#N)c1 | 13.3 |
| O=C(Cn1cc(-c2ccccc2)ncc1=O)Nc1nnc[nH]1 | 20.3 |
| CCOc1ccc(C2CC(=O)Nc3c2c(=O)nc2sccn32)cc1 (configuration not stated) | -12.7 |
| CN(C(=O)Cn1nc(-c2ccc(F)cc2)ccc1=O)C1CCS(=O)(=O)C1 (configuration not stated) | -3.57 |
| CCn1nccc1CNC(=O)CCC1CCCC1 | 11.4 |
| CCCN1CCN(c2nc(N)nc3c2nc(C)n3C)CC1 | -5.15 |
| Cc1noc(C)c1C(=O)N1CCC(c2cc3cnccc3[nH]2)CC1 | 7.07 |
| CCc1cc(O)n2nc(C3CCN(C(=O)c4cccnc4)CC3)cc2n1 | 7.09 |
| O=C1CN(C(=O)C2CN(c3cccc(F)c3)CCO2)CCN1 (configuration not stated) | 5.37 |
| CCc1ncc(CN2CCc3nc4sc(C)cc4c(=O)n3CC2)cn1 | -6.47 |

| SMILES | cytotoxicity at 10 µM [%] |
| --- | --- |
| O=S(=O)(c1ccc(F)cc1)N1CCCCC1c1cc[nH]n1 (configuration not stated) | -3.55 |
| O=C(c1cccc(F)c1)N1CCOC(c2nc(-c3ncccn3)no2)C1 (configuration not stated) | 5.3 |
| COc1ccc(C(C)NCc2ccnn2C)cc1Cn1cccn1 (configuration not stated) | 7.57 |
| CCOC(C)c1nccn1CCC(=O)Nc1cc(C)on1 (configuration not stated) | 10.1 |
| Cc1cnn(CCNCc2cc(=O)n3cc(Cl)ccc3n2)c1 | 0.217 |
| CCN(CC)C(CNC(=O)c1ccnc(N(C)C)c1)c1ccsc1 (configuration not stated) | -149 |
| CC(NC(=O)NC1CCN(Cc2ccncc2)CC1)c1cccc(F)c1 (configuration not stated) | -12.5 |
| O=C(c1ccn(-c2ccc(F)cc2)n1)N(CCO)Cc1cccnc1 | 17.5 |
| CC(C)c1nc(CNc2ccc(N3CCC(CO)CC3)cn2)cs1 | -2.6 |
| Cc1cccnc1NC(=O)c1ccc(F)c(S(=O)(=O)N2CCC2)c1 | 4.5 |
| Cc1nn(C)c(C)c1C1CCCN1CCOc1cccc(C#N)c1 (configuration not stated) | -8.41 |
| CCC(=O)N1CCCN(c2cncc(-n3nc(C)cc3C)n2)CC1 | -8.44 |
| CCc1ccc(CNC(=O)NC2CCCc3c2cnn3CCO)s1 (configuration not stated) | -6.78 |
| CS(=O)(=O)c1ccc(OCCNCc2ccc(F)cc2)cc1 | -8.86 |
| NC(=O)C(CNC(=O)CCc1ccsc1)Cc1ccc(F)cc1 (configuration not stated) | 21.2 |
| O=C(NCCOc1ncc(Cl)cc1Cl)NCc1ccncc1 | -1.86 |
| CCn1ccnc1CN1CCN(Cc2cnc(C)cn2)CC1C (configuration not stated) | -2.76 |
| COCC(NC(=O)c1ccoc1)c1ccc(C)o1 (configuration not stated) | 3.6 |
| CCC1c2ccccc2CCN1C(=O)c1ccc(OC)nn1 (configuration not stated) | -12.8 |
| CN(CC1CCCCC1)C(=O)c1cn(C)nc1-c1cccnc1 | 2.2 |
| O=C(NCCCn1ccnc1)c1csc2c1CCCC2 | -2.96 |
| Cc1ccsc1CNC(=O)NC1CCCc2c1cnn2CCO (configuration not stated) | 3.33 |
| COCCNC(=O)C[C@@H]1COC[C@H]2CN(C(=O)COC)C[C@@H]12 | -96.5 |

| SMILES | cytotoxicity at 10 µM [%] |
| --- | --- |
| COC[C@@]12CCO[C@@H]1CCN(C(=O)C1CCOCC1)C2 | -106 |
| CCS(=O)(=O)N1CCC2(CCN(Cc3ccc(C)o3)C2)C1 (configuration not stated) | -116 |
| CC(=O)Nc1nc(C)c(S(=O)(=O)NCCc2cccnc2)s1 | -10.5 |
| CN1CCN2CCN(Cc3cc(=O)n4c5c(cccc35)CCC4)CC2C1 (configuration not stated) | 9.05 |
| CCCN1CCC(N2CCOC(Cc3cccc(OC)c3)C2)CC1 (configuration not stated) | 8.69 |
| Cc1ccc2[nH]c(CN(C)Cc3ccccc3C(=O)O)nc2c1 | 7.01 |
| CC(NC(=O)c1cn(CCC2CCCCC2)nn1)c1cnn(C)c1 (configuration not stated) | 6.2 |
| COc1ccc(-n2cccn2)c(CN2CCC3(CCCNC3)C2)c1 (configuration not stated) | -1.09 |
| Cc1ccc(C(=O)N2CCC3(CC2)c2ccccc2[C@@H](N)[C@@H]3O)c(=O)[nH]1 | -2.72 |
| CCCN1CCN(C(=O)c2cccc3cccnc23)[C@H]2CS(=O)(=O)C[C@H]21 | 4.36 |
| O=C(NCC(O)c1cccc(O)c1)C1CCN(C2CCCCC2)CC1 (configuration not stated) | 7.16 |
| c1ccc2c(c1)CC(Cc1cc(N3CCCC3)cnn1)CO2 (configuration not stated) | -6.03 |
| O=C(O)[C@@H]1CN(C(=O)c2ccc(Cl)cc2)C[C@H]1c1cccc(F)c1 | -132 |
| O=C(c1cn2cc(Cl)ccc2n1)N1CCC(CCn2cccn2)CC1 | -10.2 |
| O=C(c1cc(Cn2ccc3ccccc32)[nH]n1)N1CCCCC1CO (configuration not stated) | 6.03 |
| CNc1nc(C(=O)NCc2cccnc2N(C)C2CCCCC2)cs1 | -5.35 |
| COCCN(Cc1cccc(OCCO)c1)Cc1ccccc1F | -9.53 |
| CC1=C(C(=O)N2CCCC(Cn3cc(CO)nn3)C2)OCCO1 (configuration not stated) | 0.92 |
| COCCCN(Cc1cnc(-c2cccs2)nc1)C1CCN(C)CC1 | -3.85 |
| CN(Cc1n[nH]c(=O)n1CCc1ccccc1F)S(C)(=O)=O | -1.78 |
| CC(NC(=O)Cc1cc2c(cc1Cl)OCCO2)c1ccncn1 (configuration not stated) | -6.29 |
| CC(C)c1cc(N2CCC[C@H](N)C2)n2nccc2n1 | -5.42 |
| COc1ccccc1N1CCC(N2CCOC(C(F)(F)F)C2)CC1 (configuration not stated) | -1.45 |

| SMILES | cytotoxicity at 10 µM [%] |
| --- | --- |
| CCn1cc(CN2CCC(c3ccncc3)CC2)cc1C#N | -5.38 |
| CCN(CC)C(=O)[C@@H]1C[C@H](NC(=O)c2cccn2C(C)C)CN1C | 7.57 |
| CCCOCC1CCN(C(=O)Cn2cccc(OC)c2=O)C1 (configuration not stated) | 5.88 |
| COCCn1cncc1Cn1ncc2ccccc2c1=O | 1.77 |
| COc1ccc(C)cc1-n1cnnc1C1CCOCC1 | 11.2 |
| CCSCCNC(=O)C(c1cccc(C)c1)N(C)C (configuration not stated) | -23 |
| Cc1cnn(C(C)C2CC2)c1NC(=O)c1cnccn1 (configuration not stated) | -5.39 |
| CCCn1nccc1C(=O)N1CCCN(CCCc2ccccc2)CC1 | -2.06 |
| O=C(CCN1CCOC1=O)Nc1cnn(-c2ccccc2Cl)c1 | -3.39 |
| COc1ccccc1C(O)CNC(=O)NCc1csc(C)n1 (configuration not stated) | -5.34 |
| Cc1noc(C)c1S(=O)(=O)NC(=O)COc1cccc(C(C)C)c1 | -10.7 |
| NC(=O)CN1CCN(C(=O)c2cc(Cl)cc3cccnc23)CC1 | -9.19 |
| COc1cccc(-n2nnc(C(=O)N3CCC(C(N)=O)CC3)c2C)c1 | -6.66 |
| O=C(c1ccc(N2CCOCC2)nc1)N1CCCC(n2ccnc2)C1 (configuration not stated) | -18.2 |
| O=C(Cc1ccccc1)N1CCN(CC(O)c2ccc(F)cc2)CC1 (configuration not stated) | -13.8 |
| Cc1nn(C)c(C)c1C1CCCN1Cc1ccc(C(N)=O)cc1 (configuration not stated) | -1.01 |
| CC(NC(=O)N1CCC(c2ccccc2)CC1)c1nncn1C (configuration not stated) | -10.3 |
| Cn1nc2c(cc1=O)CN(Cc1nc(-c3cccnc3)no1)CC2 | -14.6 |
| Cc1cnn(CC(C)NCc2ccccc2OCc2cccnc2)c1 (configuration not stated) | -12.9 |
| CC(NCc1cccc(Cl)c1)c1ccc(OCC(=O)NC2CC2)cc1 (configuration not stated) | -12.2 |
| c1cnn(CC2CN(c3ncnc4[nH]ccc34)CCO2)c1 (configuration not stated) | -8.81 |
| CC(=O)NCC1CCN(C(=O)NCCc2ccc(Cl)s2)CC1 | -6.19 |
| CCn1cnnc1C1CCN(C(=O)c2cccc3c2ccn3C)CC1 | -8 |

| SMILES | cytotoxicity at 10 µM [%] |
| --- | --- |
| Cc1nc(C)n(CC2CN(Cc3cccnc3)CCO2)n1 (configuration not stated) | -5.38 |
| Cc1nc(C)c(C(=O)NCCNC(=O)Cc2cccc(F)c2)s1 | -8.45 |
| Cn1ccnc1CN1CCN(CC(=O)NCC(F)(F)F)CC1 | -10 |
| Cn1cnc2c1CCN(Cc1csc(-c3ccsc3)n1)C2 | -8.78 |
| O=C(Nc1cccc2c1CCCC2)C1CCCN1c1nccs1 (configuration not stated) | -4.15 |
| COCCOc1ncccc1C(=O)Nc1ccc(-n2cncn2)c(F)c1 | -0.138 |
| CCn1cc(NC(=O)NCC(C)O)cn1 (configuration not stated) | -4.84 |
| Cc1nccn1CC1CCCN1S(=O)(=O)Cc1ccccc1F (configuration not stated) | -3.33 |
| O=C(CCN1CCCN(c2nccs2)CC1)NCC1CCCCC1 | -5.1 |
| O=C(c1ccc(O)c(Cl)c1)N1CCC(c2n[nH]c(C3CC3)n2)CC1 | 6.91 |
| CC(C)c1nc(CN2CCN(C(C)c3nc(C4CC4)no3)CC2)no1 (configuration not stated) | 6.54 |
| Cc1nc(CN2CCCN(CC(=O)Nc3cccnc3)CC2)no1 | 2.31 |
| Cc1ccc2cc(C(=O)NCCn3nc4ccccn4c3=O)[nH]c2c1 | 2.95 |
| Cc1ccc(CN2CC[C@H]3[C@H](CO[C@H]3CN(C)C)C2)o1 | -129 |
| Cc1nn(CCO)c(C)c1CNC1CCOc2ccccc21 (configuration not stated) | 14.4 |
| CNC(=O)c1cc2c(nc1N(C)C)CCN(C)CC2 | -149 |
| CN(C)CCN1C(=O)CCC12CCN(C(=O)c1cccnc1)CC2 | 6.41 |
| O=C1COC2(COCCN(Cc3ccsc3)C2)CN1c1ccc(F)cc1 (configuration not stated) | 2.83 |
| COCC1CC2(CCN(CC3CC3)CC2)CN1Cc1ccccn1 (configuration not stated) | -97.4 |
| CSc1ccc(-c2cc(CN)nc3ccnn23)cc1 | -7.5 |
